Calls of active or inactive are those of the source. The calls are words filed in the database; no cut-off is given here.
Assays:
[1] = Intrinsic clearance in human liver microsomes assessed per mg of protein incubated for 10 mins followed by potassium phosphate buffer addition and measured after 5 to 60 mins by LC-MS/MS analysis; assay type: ADME, Microsome; conditions: read-out: CLH
How it was run: (§1)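 Rat, dog, monkey or human liver microsomes pre-incubated with compound at 37 °C for 10 min; reaction started after pre-warming and stopped at 5, 15, 30, 60 min with chilled quench containing tolbutamide and labetalol. No-cofactor control in 100 mM potassium phosphate for 60 min. LC-MS/MS analysis; first-order fit: k = −slope, T1/2 = 0.693/k, CLint = k/microsomal protein concentration.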

[2] = target: Mitogen-activated protein kinase kinase kinase 14 (Homo sapiens, UniProt Q99558); assay: Inhibition of human NIK using myelin basic protein as substrate in presence of [gamma33P]ATP by hotspot assay
Mitogen-activated protein kinase kinase kinase 14, sequence (Q99558 whole entry): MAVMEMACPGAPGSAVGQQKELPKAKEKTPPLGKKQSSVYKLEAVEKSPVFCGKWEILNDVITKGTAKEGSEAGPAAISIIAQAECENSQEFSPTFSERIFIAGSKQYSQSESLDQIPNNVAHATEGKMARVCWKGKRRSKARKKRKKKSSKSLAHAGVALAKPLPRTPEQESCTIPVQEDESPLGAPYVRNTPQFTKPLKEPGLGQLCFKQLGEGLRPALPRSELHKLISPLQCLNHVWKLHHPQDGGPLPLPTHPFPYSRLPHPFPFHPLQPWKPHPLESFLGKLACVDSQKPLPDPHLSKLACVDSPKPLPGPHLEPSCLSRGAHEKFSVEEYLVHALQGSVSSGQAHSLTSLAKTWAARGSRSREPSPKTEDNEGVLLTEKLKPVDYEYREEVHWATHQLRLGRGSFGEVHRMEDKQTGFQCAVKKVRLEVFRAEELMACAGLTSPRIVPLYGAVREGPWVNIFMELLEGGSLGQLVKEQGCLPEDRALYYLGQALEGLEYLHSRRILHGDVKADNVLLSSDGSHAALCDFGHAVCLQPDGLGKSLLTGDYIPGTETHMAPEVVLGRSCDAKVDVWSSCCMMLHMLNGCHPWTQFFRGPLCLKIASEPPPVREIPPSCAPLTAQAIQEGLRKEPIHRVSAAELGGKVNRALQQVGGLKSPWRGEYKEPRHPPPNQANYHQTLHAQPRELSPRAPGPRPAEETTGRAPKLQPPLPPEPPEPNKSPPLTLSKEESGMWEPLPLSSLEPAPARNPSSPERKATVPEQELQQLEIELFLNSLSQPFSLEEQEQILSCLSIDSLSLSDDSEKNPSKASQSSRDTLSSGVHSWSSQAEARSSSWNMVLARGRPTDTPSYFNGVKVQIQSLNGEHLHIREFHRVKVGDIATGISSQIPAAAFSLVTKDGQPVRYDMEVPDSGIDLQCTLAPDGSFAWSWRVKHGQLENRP

[3] = target: NT-3 growth factor receptor (Homo sapiens, UniProt Q16288); assay: Inhibition of human TRKC using poly[Glu:Tyr] (4:1) as substrate in presence of [gamma33P]ATP by hotspot assay
NT-3 growth factor receptor, sequence (Q16288 whole entry): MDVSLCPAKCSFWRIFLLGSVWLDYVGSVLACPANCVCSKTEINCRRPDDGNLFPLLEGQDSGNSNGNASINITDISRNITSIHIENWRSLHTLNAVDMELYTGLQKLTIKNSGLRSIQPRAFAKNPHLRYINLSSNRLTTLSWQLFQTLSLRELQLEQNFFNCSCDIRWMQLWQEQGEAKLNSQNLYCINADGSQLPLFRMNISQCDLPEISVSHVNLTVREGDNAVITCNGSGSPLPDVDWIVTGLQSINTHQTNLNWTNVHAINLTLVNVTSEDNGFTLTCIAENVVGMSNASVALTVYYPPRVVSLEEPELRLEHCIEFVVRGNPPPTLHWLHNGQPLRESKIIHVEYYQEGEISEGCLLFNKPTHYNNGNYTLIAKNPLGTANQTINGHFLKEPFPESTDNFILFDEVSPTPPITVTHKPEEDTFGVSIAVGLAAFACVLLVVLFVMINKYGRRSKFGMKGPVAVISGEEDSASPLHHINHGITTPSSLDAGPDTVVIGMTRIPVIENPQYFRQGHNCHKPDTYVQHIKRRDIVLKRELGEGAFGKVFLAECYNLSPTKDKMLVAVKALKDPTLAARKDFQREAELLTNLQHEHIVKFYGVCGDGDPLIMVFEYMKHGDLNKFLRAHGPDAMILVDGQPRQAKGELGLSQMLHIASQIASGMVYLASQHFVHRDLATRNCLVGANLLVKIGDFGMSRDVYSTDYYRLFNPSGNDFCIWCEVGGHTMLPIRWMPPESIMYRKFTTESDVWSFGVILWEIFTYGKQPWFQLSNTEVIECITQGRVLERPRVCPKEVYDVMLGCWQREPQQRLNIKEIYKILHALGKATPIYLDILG

[4] = species on record: Homo sapiens; assay: Selectivity ratio of IC50 for human TRKC to IC50 for human NIK
[5] = species on record: Homo sapiens; assay: Selectivity ratio of IC50 for human LRRK2 to IC50 for human NIK
[6] = species on record: Homo sapiens; assay: Selectivity ratio of IC50 for human ACK1 to IC50 for human NIK
[7] = species on record: Homo sapiens; assay: Selectivity ratio of IC50 for human JAK1 to IC50 for human NIK
[8] = Elimination half life in rat liver microsomes incubated for 10 mins followed by potassium phosphate buffer addition and measured after 5 to 60 mins by LC-MS/MS analysis; assay type: ADME, Microsome; conditions: read-out: beta t1/2; how it was run: as §1
[9] = Intrinsic clearance in dog liver microsomes assessed as per mg of protein incubated for 10 mins followed by potassium phosphate buffer addition and measured after 5 to 60 mins by LC-MS/MS analysis; assay type: ADME, Canis lupus familiaris, Microsome; conditions: read-out: CLH; how it was run: as §1
[10] = Intrinsic hepatic clearance in dog; assay type: ADME, Canis lupus familiaris; conditions: in vivo
How it was run: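 Scaled from microsomal intrinsic clearance: CLint,in vitro × microsomal protein per g liver × liver weight per kg body weight.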

[11] = Half life in Sprague-Dawley rat at 1 mg/kg, iv administered as single bolus dose by LC-MS/MS analysis; assay type: ADME, organism-based; conditions: in vivo
[12] = Tmax in Sprague-Dawley rat at 10 mg/kg, po administered via gavage by LC-MS/MS analysis; assay type: ADME, organism-based; conditions: in vivo
How it was run: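 SD rats, 3 per group. Single IV bolus at 1 mg/kg in DMSO:PEG200:saline 20:20:60 (0.2 mg/mL), or oral gavage at 10 mg/kg as suspension in 0.5% CMC-Na/0.2% Tween 80 (1 mg/mL). Plasma protein-precipitated with acetonitrile containing internal standards, then quantified by LC-MS/MS. Parameters derived by noncompartmental analysis. Mean ± SD.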

[13] = Oral bioavailability in Sprague-Dawley rat at 10 mg/kg administered via gavage by LC-MS/MS analysis; assay type: ADME, organism-based; conditions: in vivo
[14] = target: Mitogen-activated protein kinase kinase kinase 14 (Mus musculus) (UniProt Q9WUL6); assay: Inhibition of NIK in mouse J774 cells assessed as reduction in LPS-induced IL6 mRNA level by SYBR green dye-based quantitative PCR analysis; assay type: cell-based
Mitogen-activated protein kinase kinase kinase 14 (Mus musculus), sequence (Q9WUL6 whole entry): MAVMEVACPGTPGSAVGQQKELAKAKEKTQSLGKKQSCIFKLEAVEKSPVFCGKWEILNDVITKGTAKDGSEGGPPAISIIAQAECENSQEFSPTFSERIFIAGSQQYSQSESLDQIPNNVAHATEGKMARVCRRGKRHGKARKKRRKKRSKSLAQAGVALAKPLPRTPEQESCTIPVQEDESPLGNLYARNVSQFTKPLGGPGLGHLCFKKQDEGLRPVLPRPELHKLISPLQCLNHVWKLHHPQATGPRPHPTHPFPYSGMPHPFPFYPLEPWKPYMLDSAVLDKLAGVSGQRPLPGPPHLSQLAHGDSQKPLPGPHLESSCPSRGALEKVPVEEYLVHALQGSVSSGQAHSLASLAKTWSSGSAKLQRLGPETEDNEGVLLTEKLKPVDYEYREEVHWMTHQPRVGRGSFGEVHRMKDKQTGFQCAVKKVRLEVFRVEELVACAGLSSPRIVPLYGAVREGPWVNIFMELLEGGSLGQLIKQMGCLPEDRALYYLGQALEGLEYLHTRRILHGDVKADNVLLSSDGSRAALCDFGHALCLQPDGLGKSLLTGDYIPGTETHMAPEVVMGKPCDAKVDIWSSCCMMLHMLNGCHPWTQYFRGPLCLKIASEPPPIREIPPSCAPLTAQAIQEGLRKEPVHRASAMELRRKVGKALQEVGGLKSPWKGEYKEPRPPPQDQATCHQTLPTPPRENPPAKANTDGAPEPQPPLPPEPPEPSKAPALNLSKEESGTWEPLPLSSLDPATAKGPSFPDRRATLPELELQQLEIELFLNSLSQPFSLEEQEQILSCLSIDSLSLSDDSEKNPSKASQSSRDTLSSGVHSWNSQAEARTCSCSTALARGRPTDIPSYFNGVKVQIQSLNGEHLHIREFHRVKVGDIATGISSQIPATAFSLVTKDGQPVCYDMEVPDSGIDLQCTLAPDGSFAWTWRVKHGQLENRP
How it was run: (§2)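 LPS-stimulated J774 macrophages; mRNA quantified by qPCR using 4 µL cDNA plus 16 µL master mix per reaction. Mean ± SD of three biological replicates; significance by two-tailed Student's t-test against the model group.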

[15] = test system: J774; assay: Antiinflammatory activity in mouse J774 cells assessed as reduction in LPS-induced IL23 mRNA level by SYBR green dye-based quantitative PCR analysis; assay type: functional, cell-based; how it was run: as §2
[16] = test system: Mus musculus; assay: Protection against IMQ-induced dermatitis in C57 mouse model of psoriasis assessed as reduction in roughness at 60 to 120 mg/kg, ig administered once daily starting from day 3 post IMQ-challenge and measured 2 days post-last dose of IMQ; assay type: functional, organism-based
How it was run: (§3)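 C57 mice given 5% imiquimod cream on the back once daily for 7 days; intragastric dosing 60 or 120 mg/kg once daily from day 3 to end, n = 6 per group. Dorsal skin phenotype assessed by imaging.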

[17] = test system: Mus musculus; assay: Protection against IMQ-induced dermatitis in C57 mouse model of psoriasis assessed as reduction in dermal scales at 120 mg/kg, ig administered once daily starting from day 3 post IMQ-challenge and measured 2 days post-last dose of IMQ; assay type: functional, organism-based; how it was run: as §3
[18] = test system: Mus musculus; assay: Suppression of IMQ-induced epidermal acanthosis in ig dosed C57 mouse model of psoriasis assessed as reduction in epidermal thickness administered once daily starting from day 3 post IMQ-challenge and measured 2 days post-last dose of IMQ by hematoxylin-eosin staining based confocal laser scanning microscopy; assay type: functional, organism-based
How it was run: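 IMQ-induced C57 mice (5% cream 7 days; 60 or 120 mg/kg i.g. daily from day 3, n = 6). Formalin-fixed, paraffin-embedded back skin cut at 3 µm and H&E stained. Epidermal thickness measured in six randomly chosen fields; blind evaluation by two pathologists.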

[19] = test system: Mus musculus; assay: Suppression of IMQ-induced psoriasis in C57 mouse assessed as reduction in spleen index at 60 mg/kg, ig administered once daily starting from day 3 post IMQ-challenge and measured 2 days post-last dose of IMQ; assay type: functional, organism-based
How it was run: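 IMQ-induced C57 mice (5% cream daily 7 days; i.g. daily from day 3 at the stated dose, n = 6). Spleen weighed per mouse at end of study.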

[20] = test system: Mus musculus; assay: Suppression of IMQ-induced psoriasis in ig dosed C57 mouse assessed as reduction in serum TNFalpha level administered once daily starting from day 3 post IMQ-challenge and measured 2 days post-last dose of IMQ by ELISA; assay type: functional, organism-based
How it was run: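 Psoriasis-like dermatitis induced by 5% imiquimod cream on back skin of C57 mice, q.d. for seven days. Oral (i.g.) dosing q.d. at 60 or 120 mg/kg from day 3 to study end, n = 6 per group. At end, blood held at 4 °C for 12 h, then centrifuged. Serum TNFα measured by ELISA. Mean ± SEM.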

[21] = test system: Mus musculus; assay: Suppression of IMQ-induced psoriasis in C57 mouse assessed as reduction in macrophage infiltration in back skin tissue at 60 to 120 mg/kg, ig administered starting from day 3 post IMQ-challenge and measured 2 days post-last dose of IMQ by F4/80 immunofluorescence staining based assay; assay type: functional, organism-based
How it was run: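 IMQ-induced C57 mice (5% cream 7 days; 60 or 120 mg/kg i.g. daily from day 3). Frozen back-skin sections, 6 µm, stained with F4/80 antibody, DAPI counterstain, and imaged by confocal microscopy. Significance by two-tailed t-test.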

[22] = target: Mitogen-activated protein kinase kinase kinase 14 (Mus musculus) (UniProt Q9WUL6); assay: (§4) In vivo inhibition of NIK in C57 mouse model of IMQ-induced psoriasis assessed as reduction in NF-kappaB signalling in back skin by measuring decrease in mRNA IL-10 level at 60 to 120 mg/kg, po administered starting from day 3 post IMQ-challenge and measured 2 days post-last dose of IMQ by qPCR analysis; assay type: functional, organism-based
How it was run: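 IMQ psoriasis model: 5% imiquimod cream applied to C57 mouse back skin once daily for seven days; oral dosing 60 or 120 mg/kg once daily from day 3, n = 6 per group. Back-skin mRNA measured by qPCR.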

[23] = target: Mitogen-activated protein kinase kinase kinase 14 (Mus musculus) (UniProt Q9WUL6); assay: as §4, with “IL-12” for “IL-10”; assay type: functional, organism-based
How it was run: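 C57 mice had 5% imiquimod cream applied to the back skin once daily for seven consecutive days. Oral gavage dosing at 60 or 120 mg/kg once daily started on day 3 and continued to the end, with n = 6 per group alongside normal and IMQ-only model groups. Back-skin mRNA was quantified by qPCR.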

With `CC(O)(C#Cc1ccc(N2CCOCC2)c(Nc2ncnc3[nH]ccc23)c1)c1nccs1` (racemic) the microsomal CLint [1] was 32.4 µL/min/mg, the IC50 [2] was 9.7 nM and the IC50 [3] was 50.1 nM. For the same molecule, the Ratio IC50 [4] was 4 to 20, the Ratio IC50 [5] was 4 to 20 and the Ratio IC50 [6] was 4 to 20. The Ratio IC50 [7] was 4 to 20, the half-life [8] was 30.8 min and the microsomal CLint [9] was 43.3 µL/min/mg. For the same molecule, the CLH [10] was 62.4 mL/min/kg, the half-life [11] was 56.6 min and the Tmax [12] was 50 min. The bioavailability [13] was 64%, the inhibition [14] was “Active” and the Activity [15] was “Active”. The Activity [16] was “Active”, the Activity [17] was “Active” and the inhibition [18] was “Dose-dependent effect”. For the same molecule, the inhibition [19] was “Active”, the inhibition [20] was “Dose-dependent effect” and the inhibition [21] was “Active”. The inhibition [22] was “Active” and the inhibition [23] was “Active”.

Reference: ChEMBL document CHEMBL4616671, “Identification of N-Phenyl-7H-pyrrolo[2,3-d]pyrimidin-4-amine Derivatives as Novel, Potent, and Selective NF-κB Inducing Kinase (NIK) Inhibitors for the Treatment of Psoriasis” (J Med Chem, 2020)
